In ChEMBL document CHEMBL4689842, “EUbOPEN Chemogenomics Library wave 1” (2021):
Where “and” joins values, the source holds several entries; their conditions need not be identical. Equal values may be shown once.

Test system: U2OS
Assay: Multiplex assay against U2OS
Type: toxicity, cell-based
Details: human
Method in brief: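 Live cells were stained at seeding with Hoechst33342, BioTracker Green Microtubule Cytoskeleton Dye, MitoTracker Red and Annexin V Alexa Fluor 680, then imaged on a CQ1 microscope at 37°C and 5% CO2 after compound addition. CellPathfinder machine-learning gating split cells into Hoechst high-intensity objects or normal cells. Normal cells were split into healthy, pyknosed or fragmented nuclei, and pyknosed cells into mitotic or apoptotic. Tubulin, mitochondrial-mass and membrane-permeability phenotypes are per cents of healthy-nucleus cells.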

[1] = 12 h, 1 µM, compound concentration 1 uM, replicate 1
[2] = 12 h, 1 µM, compound concentration 1 uM, replicate 2
[3] = 12 h, 10 µM, compound concentration 10 uM, replicate 1
[4] = 12 h, 10 µM, compound concentration 10 uM, replicate 2
[5] = 24 h, 1 µM, compound concentration 1 uM, replicate 1
[6] = 24 h, 1 µM, compound concentration 1 uM, replicate 2
[7] = 24 h, 10 µM, compound concentration 10 uM, replicate 1
[8] = 24 h, 10 µM, compound concentration 10 uM, replicate 2

`CC(=O)O[C@H]1C(=O)[C@@]2(C)[C@H]([C@H](OC(=O)c3ccccc3)[C@]3(O)C[C@H](OC(=O)[C@H](O)[C@@H](NC(=O)c4ccccc4)c4ccccc4)C(C)=C1C3(C)C)[C@]1(OC(C)=O)CO[C@@H]1C[C@@H]2O` [PACLITAXEL] was tested, and the “Population Fragmented Nuclei (%)” value [1] was 6% and 4%, the “Population Healthy Nuclei (%)” value [1] was 86% and 92% and the “Population Hoechst High Intensity Objects (%)” value [1] was 3% and 2%. For the same compound, the “Population Membrane Permeable-Phenotype (%)” value [1] was 15% and 11%, the “Population Mitochondria Different-Phenotype (%)” value [1] was 21% and 22% and the “Population Mitotic Cells (%)” value [1] was 33% and 80%. The “Population Normal (%)” value [1] was 96% and 97%, the “Population Pyknosed Nuclei (%)” value [1] was 7% and 3% and the “Population Tubulin-Different-Phenotype (%)” value [1] was 32% and 25%. The “Population Apoptotic (%)” value [2] was 6% and 8%, the “Population Fragmented Nuclei (%)” value [2] was 7% and the “Population Healthy Nuclei (%)” value [2] was 81% and 84%. The “Population Hoechst High Intensity Objects (%)” value [2] was 10% and 11%, the “Population Membrane Permeable-Phenotype (%)” value [2] was 14% and 7% and the “Population Mitochondria Different-Phenotype (%)” value [2] was 24% and 30%. The “Population Mitotic Cells (%)” value [2] was 93% and 91%, the “Population Normal (%)” value [2] was 90% and 88% and the “Population Pyknosed Nuclei (%)” value [2] was 10% and 8%. The “Population Tubulin-Different-Phenotype (%)” value [2] was 33%, the “Population Apoptotic (%)” value [3] was 30% and 77% and 26% and the “Population Fragmented Nuclei (%)” value [3] was 3% and 5% and 4% and 2%. The “Population Healthy Nuclei (%)” value [3] was 91% and 89%, the “Population Hoechst High Intensity Objects (%)” value [3] was 3% [middle of 4 runs] and the “Population Membrane Permeable-Phenotype (%)” value [3] was 11% and 7%. The “Population Mitochondria Different-Phenotype (%)” value [3] was 19% and 25%, the “Population Normal (%)” value [3] was 96% and 95% and 99% and 98% and the “Population Pyknosed Nuclei (%)” value [3] was 5%. The “Population Tubulin-Different-Phenotype (%)” value [3] was 41% and 30% and 39%, the “Population Fragmented Nuclei (%)” value [4] was 10% and 6% and the “Population Healthy Nuclei (%)” value [4] was 81% and 88% and 83% and 87%. The “Population Hoechst High Intensity Objects (%)” value [4] was 12% and 9% and 11%, the “Population Membrane Permeable-Phenotype (%)” value [4] was 12% and 9% and 8% and 6% and the “Population Mitochondria Different-Phenotype (%)” value [4] was 28% and 20% and 33%. For the same compound, the “Population Mitotic Cells (%)” value [4] was 77% [middle of 4 runs], the “Population Normal (%)” value [4] was 87% and 90% and 88% and the “Population Pyknosed Nuclei (%)” value [4] was 8% and 6% and 2%. The “Population Tubulin-Different-Phenotype (%)” value [4] was 28% and 26% and 31%, the “Population Fragmented Nuclei (%)” value [5] was 4% and the “Population Healthy Nuclei (%)” value [5] was 93% and 90%. The “Population Hoechst High Intensity Objects (%)” value [5] was 1% and 3%, the “Population Membrane Permeable-Phenotype (%)” value [5] was 10% and 3% and the “Population Mitochondria Different-Phenotype (%)” value [5] was 19% and 15%. For the same compound, the “Population Mitotic Cells (%)” value [5] was 40% and 83%, the “Population Normal (%)” value [5] was 98% and 96% and the “Population Pyknosed Nuclei (%)” value [5] was 2% and 5%. The “Population Tubulin-Different-Phenotype (%)” value [5] was 35%, the “Population Apoptotic (%)” value [6] was 38% and 33% and the “Population Fragmented Nuclei (%)” value [6] was 5%. For the same compound, the “Population Healthy Nuclei (%)” value [6] was 87% and 91%, the “Population Hoechst High Intensity Objects (%)” value [6] was 6% and 7% and the “Population Membrane Permeable-Phenotype (%)” value [6] was 12% and 9%. For the same compound, the “Population Mitochondria Different-Phenotype (%)” value [6] was 23% and 26%, the “Population Mitotic Cells (%)” value [6] was 61% and 66% and the “Population Normal (%)” value [6] was 93% and 92%. For the same compound, the “Population Pyknosed Nuclei (%)” value [6] was 6% and 4%, the “Population Tubulin-Different-Phenotype (%)” value [6] was 37% and 33% and the “Population Apoptotic (%)” value [7] was 37% and 21%. The “Population Fragmented Nuclei (%)” value [7] was 3% and 2%, the “Population Healthy Nuclei (%)” value [7] was 94% and 91% and 93% and the “Population Hoechst High Intensity Objects (%)” value [7] was 2% and 1%. The “Population Membrane Permeable-Phenotype (%)” value [7] was 6% and 4%, the “Population Mitochondria Different-Phenotype (%)” value [7] was 26% and 17% and 29% and the “Population Mitotic Cells (%)” value [7] was 62% and 78%. The “Population Normal (%)” value [7] was 97% and 98%, the “Population Pyknosed Nuclei (%)” value [7] was 2% and 4% and 5% and the “Population Tubulin-Different-Phenotype (%)” value [7] was 50% and 38% and 34% and 37%. The “Population Apoptotic (%)” value [8] was 50% [middle of 4 runs], the “Population Fragmented Nuclei (%)” value [8] was 10% and 5% and 7% and the “Population Healthy Nuclei (%)” value [8] was 81% and 86% and 85%. The “Population Hoechst High Intensity Objects (%)” value [8] was 5% and 3% and 4% and 9%, the “Population Mitochondria Different-Phenotype (%)” value [8] was 32% [middle of 4 runs] and the “Population Mitotic Cells (%)” value [8] was 45% and 66% and 50% and 64%. For the same compound, the “Population Normal (%)” value [8] was 94% and 96% and 95% and 90%, the “Population Pyknosed Nuclei (%)” value [8] was 8% and 3% and 6% and the “Population Tubulin-Different-Phenotype (%)” value [8] was 31% and 26% and 27%.
